Laboratory results published in the EternaBench riboswitch data.

Tested on: MS2 coat protein
Experiment: apparent Kd, MS2 coat protein; higher = weaker binding; RNA-MaP array; FMN 200 µM where present
In short: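 The apparent Kd is reported as the median of filtered per-cluster binding-curve fits. To get these curves, designs transcribed by stalled E. coli RNA polymerase on Illumina sequencing-chip clusters were titrated with SNAP-549-labelled MS2 coat protein from 0.7 or 1.5 nM, doubling to 3 µM. Titrations were run without and then with constant ligand in 100 mM Tris-HCl pH 7.5, 80 mM KCl, 4 mM MgCl2, BSA, DTT, yeast tRNA and Tween-20, and green signal was normalised to red-channel RNA signal and control-cluster median Fmax.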

[1] = designed as: OFF switch for flavin mononucleotide, no ligand
[2] = ligand present: flavin mononucleotide, designed as: OFF switch for flavin mononucleotide
[3] = designed as: ON switch for flavin mononucleotide, no ligand
[4] = ligand present: flavin mononucleotide, designed as: ON switch for flavin mononucleotide

GGGCACGGAGGAUAUACAUGAGGAUCACCCAUGUGAUUAGGGCAGUACUUGCCGAUCCGUAGAAGGUUGGCCGA
apparent Kd [1]: 0.0261 µM | apparent Kd [2]: 0.0268 µM

GGGCCCGGAGGAUAUACAAUGGGCUCGGGAAACUGGGUCUUACAUGAGGAUCACCCAUGUAGAAGGCCGGGCCC
apparent Kd [1]: 0.0189 µM | apparent Kd [2]: 0.0234 µM

GGGCCGGUGGAGAAGGAGCUUACGAAACGUAGGCUAGGAUAUCCACAUGAGGAUCACCCAUGUGGGAAUAUCUGAUUUUCGCAG
apparent Kd [1]: 0.004 µM | apparent Kd [2]: 0.00526 µM

GGGCCGGUGGAGAAGGAGCUUGCGAAACGCAUGCUAGGAUAUCCACAUGAGGAUCACCCAUGUGGGAAUAUCUGAUUUUCGCAG
apparent Kd [1]: 0.00436 µM | apparent Kd [2]: 0.00484 µM

GGGCUCGGAGGAUAUACAUGAGGAUCACCCAUGUAUCUGGGUCUUAUUGGGCUCGGGUGUAGAAGGCUGGGUCU
apparent Kd [1]: 0.0139 µM | apparent Kd [2]: 0.0155 µM

GGGUACAGUGAGAAGGUCUGCGGAUUCCUUAACAUGAGGAUCACCCAUGUAGAAGGAUAUCACAGGUAAAGGUCGUCUAACGAU
apparent Kd [1]: 0.00549 µM | apparent Kd [2]: 0.00682 µM

GGGUACAUCGGAGGAUAUCAUGUAAAUACAUGAGGAUCACCCAUGUCGAUGCAGACAUCGGAGAUUGAGAAGGCCGAUGUACCG
apparent Kd [3]: 0.974 µM | apparent Kd [4]: 0.0784 µM

GGGUACAUCGGAGGAUAUCAUGUAAAUACAUGAGGAUCACCCAUGUCGAUGGAGACAUCCGAGAUUGAGAAGGCCGAUGUACCG
apparent Kd [3]: 0.0293 µM | apparent Kd [4]: 0.0133 µM

GGGUACAUCGGAGGAUAUCAUGUAAAUACAUGAGGAUCACCCAUGUCGAUGGAGACAUCGGAGAAUGAGAAGGCCGAUGUACCG
apparent Kd [3]: 0.0176 µM | apparent Kd [4]: 0.00534 µM

GGGUACAUCGGAGGAUAUCAUGUAAAUACAUGAGGAUCACCCAUGUCGAUGGAGACAUCGGAGAUUGAGAAGGCCGAUGUAACG
apparent Kd [3]: 0.183 µM | apparent Kd [4]: 0.00947 µM

GGGUACAUCGGAGGAUAUCAUGUAAAUACAUGAGGAUCACCCAUGUCGAUGGAGACAUCGGAGAUUGAGAAGGCCGAUGUAUCG
apparent Kd [3]: 0.157 µM | apparent Kd [4]: 0.00909 µM

GGGUACAUCGGAGGAUAUCAUGUAAAUACAUGAGGAUCACCCAUGUCGAUGGAGACAUCGGAGAUUGAGAAGGCCGAUGUGCCG
apparent Kd [3]: 0.145 µM | apparent Kd [4]: 0.0095 µM

GGGUACAUCGGAGGAUAUCAUGUAAAUACAUGAGGAUCACCCAUGUCGAUGGAGACAUCGGAGUUUGAGAAGGCCGAUGUACCG
apparent Kd [3]: 0.15 µM | apparent Kd [4]: 0.00658 µM

GGGUACAUCGGAGGAUAUCAUGUAAAUACAUGAGGAUCACCCAUGUCGAUUGAGACAUCGGAGAUUGAGAAGGCCGAUGUACCG
apparent Kd [3]: 0.0745 µM | apparent Kd [4]: 0.534 µM

GGGUACAUCGGAGGAUAUCAUGUAAAUACAUGAGGAUCACCCAUGUGGAUGGAGACAUCGGAGAUUGAGAAGGCCGAUGUACCG
apparent Kd [3]: 0.0109 µM | apparent Kd [4]: 0.00556 µM

GGGUACAUCGGAGGAUAUCAUGUAGACACAUGAGGAUCACCCAUGUCGAUGGAGACAUCGGAGAUUGAGAAGGCCGAUGUACCG
apparent Kd [3]: 0.435 µM | apparent Kd [4]: 0.0239 µM

GGGUACAUCGGAGGAUAUCAUGUUAAUACAUGAGGAUCACCCAUGUCGAUGGAGACAUCGGAGAUUGAGAAGGCCGAUGUACCG
apparent Kd [3]: 0.322 µM | apparent Kd [4]: 0.0114 µM

GGGUACAUGGGAGGAUAUCAUGUAGAUACAUGAGGAUCACCCAUGUCGAUGGAGACAUCGGAGAUUGAGAAGGCCCAUGUACCG
apparent Kd [3]: 0.696 µM | apparent Kd [4]: 0.0361 µM

GGGUAUAUCGGAGGAUAUCAUGUAAAUACAUGAGGAUCACCCAUGUCGAUGGAGACAUCGGAGAUUGAGAAGGCCGAUGUACCG
apparent Kd [3]: 0.163 µM | apparent Kd [4]: 0.00934 µM

GGGUCAACAUGAGGAUCACCCAUGUAGGAUAUCGCUAUUGUAAUCAUGAAACAUGAUUACAAUAGCGAGAAGGACAUAUGCAAA
apparent Kd [1]: 0.0113 µM | apparent Kd [2]: 0.0234 µM

GGGUGGCGUAGAGGAUAUAUGGUACAUGAGGAUCACCCAUGUGCAUAUGAUGUUCAUGUUUAUGUAUAGAAGGCUACGUCGCUA
apparent Kd [3]: 0.0406 µM | apparent Kd [4]: 0.0428 µM

GGGUUGGGAGGAUAUCCAAUAUAUGACAUGAGGAUCACCCAUGUUUCCACUCGUACCUCCGGAGAAGGCCCAUCCC
apparent Kd [1]: 0.0229 µM | apparent Kd [2]: 0.0211 µM

GGUACCAUCACAGGAUAUGCUUUCCUUUGGGAAGCAGAAGGGUGUAACAUGAGGAUCACCCAUGUGGUGCCAGGGCGUGAGCCC
apparent Kd [3]: 0.47 µM | apparent Kd [4]: 0.0426 µM

GGUACCAUCACAGGAUAUGCUUUCCUUUGGGAAGCAGAAGGGUGUAACAUGAGGAUCACCCAUGUGGUGCCAGGGCGUGAGCCU
apparent Kd [3]: 0.216 µM | apparent Kd [4]: 0.016 µM

GGUACUCAAAGAGUACCAAUACGAACAUGAGGAUCACCCAUGUAGGAUAUGCUACUCAAAGAGUAGCAGAAGGACAUGUGCCUC
apparent Kd [1]: 0.418 µM | apparent Kd [2]: 0.0385 µM

GGUAUACAUGAGGAUCACCCAUGUCGUAUGACAUGAGGAUAUGUACAGACUUCGGUCUGUACAGAAGGCGUGUGUC
apparent Kd [3]: 0.362 µM | apparent Kd [4]: 0.158 µM

GGUCAUCAAGUCAGGAUAUCGUCUGGUCGGUCUGGCGAGAAGGGACAUGAGGAUCACCCAUGUCGUCUCAUCAG
apparent Kd [1]: 0.0152 µM | apparent Kd [2]: 0.0177 µM

GGUCCAACAUGAGGAUAUAGCACCUUAUUGGUGCUAGAAGGCGUGUCGAUAGACAUGAGGAUCACCCAUGUAAUAAAUUGGACC
apparent Kd [3]: 0.793 µM | apparent Kd [4]: 0.139 µM

GGUCCACGAGGAUAUCGAUUAUAGUACAUGAGGAUCACCCAUGUUGUCCAGGUUUCGAUUCGAGAAGGCGUGGGUU
apparent Kd [1]: 0.0544 µM | apparent Kd [2]: 0.039 µM

GGUCCGUAACAGAAGGCCGUAACUGGUAGUGGCGGAGGAUAUGUGGGCGGCCCUUGACAACAUGAGGAUCACCCAUGUAUGUAA
apparent Kd [3]: 0.335 µM | apparent Kd [4]: 0.0203 µM

GGUCCGUGUACAUGAGGAUCACCCAUGUCGAUGUUUCCUGGACAGGAUAUAUGCUUAAUACCGACAUAGAAGGGUCCACGUGUG
apparent Kd [3]: 0.0911 µM | apparent Kd [4]: 0.191 µM

GGUCGGAGCAGAGGAUAUUACAUGAGGAUCACCCAUGUAUGAACCAAUAGCUGGAAACAGCAAUGUAAGAAGGCUGCUCCGACA
apparent Kd [1]: 0.0135 µM | apparent Kd [2]: 0.173 µM

GGUCGUCAAGUCAGGAUAUCGUUUGGUCGGUGUGGCGAGAAGGGACAUGAGGAUCACCCAUGUCGUCUCAUCAG
apparent Kd [1]: 0.027 µM | apparent Kd [2]: 0.0299 µM

GGUGCACAUGAGAAGGCGAUCAUGAAACAUGAUCGAGGAUAUCAUGUAAACAUGAGGAUCACCCAUGUAUGGGAAAAGUGCACC
apparent Kd [3]: 0.114 µM | apparent Kd [4]: 0.0109 µM

GGUGCGAUGUAGAAGGCAGAUCUGAUUCAGAUCUGAGGAUAUACAUGAGGAUCACCCAUGUAAACGCACCGCACGAGAGUGCAA
apparent Kd [1]: 0.0066 µM | apparent Kd [2]: 0.00812 µM

GGUGCGUAUGUGAGGAUAUGCUGGUCCUUGGAUCGGCAGAAGGCACAUGAGGAUCACCCAUGUGGUGUCGUACA
apparent Kd [1]: 0.411 µM | apparent Kd [2]: 0.0347 µM

GGUGGACAUGAGGAUCACCCAUGUGAGGAUAUCGGCCGGUUCGUGGUGGCUGGCGUCUCGAGAAGGCGCAUAGU
apparent Kd [1]: 0.035 µM | apparent Kd [2]: 0.0457 µM

GGUGGACAUGAGGAUCACCCAUGUGAGGAUAUCGGCUAUCUUAUCGCUGUCGGUUGCUCGAGAAGGCACAUUGU
apparent Kd [1]: 0.0767 µM | apparent Kd [2]: 0.195 µM

GGUGGACAUGAGGAUCACCCAUGUGAGGAUAUCGGCUGGCUACUGGCUGACGGCUGCUCGAGAAGGCGCAUUGU
apparent Kd [1]: 0.04 µM | apparent Kd [2]: 0.0736 µM

GGUGGACAUGAGGAUCACCCAUGUGAGGAUAUCGGCUGGUACGUGUUGGCUGGCUUCUCGAGAAGGCACAUAGU
apparent Kd [1]: 0.0647 µM | apparent Kd [2]: 0.0754 µM

GGUGUAUAUGAGAAGGCGAUCAUGAAACAUGAUCGAGGAUAUCAUGUAAACAUGAGGAUCACCCAUGUAUGGGAAUAAUGCACC
apparent Kd [3]: 0.12 µM | apparent Kd [4]: 0.0136 µM

GGUGUCGCAUGAGGAUAUGGUCAGCUUUGCUGACCAGAAGGCAUGUCAAUAGACAUGAGGAUCACCCAUGUAGUUAAGACACCA
apparent Kd [3]: 0.739 µM | apparent Kd [4]: 0.0482 µM

GGUUCACGAGGAUAUCGAUUUUAGUACAUGAGGAUCACCCAUGUUGUCCAGGUUUCGAUUCGAGAAGGCGUGAACC
apparent Kd [1]: 0.0228 µM | apparent Kd [2]: 0.0225 µM

GGUUCCAACACAGGAUAUGCUAUCCUUUGGGUAGCAGAAGGGUGAAACAUGAGGAUCACCCAUGUGGAGCCAGGGCGUGAGCCC
apparent Kd [3]: 0.593 µM | apparent Kd [4]: 0.0631 µM

GGUUCCAUCGCAGGAUAUGCUAUCCUUUGGGUAGCAGAAGGGUGAUAACAUGAGGAUCACCCAUGUGGAACCGGGCGUGAGCCC
apparent Kd [3]: 0.177 µM | apparent Kd [4]: 1.05 µM

GGUUGGCGAGGAUAUACAUGAGGAUCACCCAUGUGGUCCUGCGAUGGUGUCGCCCUUUGUAGAAGGCGCGGGUC
apparent Kd [1]: 0.045 µM | apparent Kd [2]: 0.0425 µM

GGUUGGCGAGGAUAUACAUGAGGAUCACCCAUGUGGUCCUGCGGUGGUUUCGCCCUUUGUAGAAGGCGCGGGUC
apparent Kd [1]: 0.0409 µM | apparent Kd [2]: 0.0405 µM

GGUUGGCGAGGAUAUACAUGAGGAUCACCCAUGUGGUCCUGUGGCUGAUCUUGCCUUUGUAGAAGGCGCGGGUC
apparent Kd [1]: 0.0494 µM | apparent Kd [2]: 0.0453 µM

GGUUGGCGAGGAUAUACAUGAGGAUCACCCAUGUGGUCCUGUGGCUGGUCUAACCUUUGUAGAAGGCGCGGGUC
apparent Kd [1]: 0.225 µM | apparent Kd [2]: 0.186 µM

GGUUUGGGAGGAUAUGGCUUGAAUGACAUGAGGAUCACCCAUGUAAGUGGAUCUUCCGGGCCAGAAGGCUCGGGCC
apparent Kd [1]: 0.0638 µM | apparent Kd [2]: 0.136 µM

GUAACAUGAGGAUCACCCAUGUAUAGAACACUCAAUAGAUCUGAGGAUAUAGUGGAAUUUACACACUAGAAGGCAGUGGGUGCA
apparent Kd [3]: 0.0753 µM | apparent Kd [4]: 0.0336 µM

GUAACAUGAGGAUCACCCAUGUAUAGAACACUCAAUAGAUUUGAGGAUAUAGUGGAAUUUACACACUAGAAGGCAGUGGGUGCA
apparent Kd [3]: 0.181 µM | apparent Kd [4]: 0.253 µM

GUAACAUGAGGAUCACCCAUGUCGUGCUAGAUGAGUUCUGGUGAGGAUAUACAUGGUAAAUAACUGUAGAAGGUGCUGGGUACA
apparent Kd [3]: 0.159 µM | apparent Kd [4]: 0.167 µM

GUAAGUCAUGUAGGAUAUCCGAGGCGAAGCGUUGGAGAAGGACAUGAGGAUCACCCAUGUUCUAGCGUCUGAGUACAGAUGCAG
apparent Kd [1]: 0.0294 µM | apparent Kd [2]: 0.104 µM

GUACCUUAUGAGAAGGCGAUCAUAAAACGUGAUCGAGGAUAUCAUGAAAACAUGAGGAUCACCCAUGUAUGGGUAUUAUGGUAC
apparent Kd [3]: 0.036 µM | apparent Kd [4]: 0.0193 µM
